According to article PMC10896134 (Pharmaceutical Biology, 2024):

Experiments:
neuroblastoma cell lines = settings: read-out: IC50 in neuroblastoma cell lines; ref Aggarwal et al. [2012]; cited from earlier work
[1] = tested on: non-neuroblastoma cell lines; settings: read-out: IC50 in non-neuroblastoma cell lines; ref Aggarwal et al. [2012]; cited from earlier work
A549 xenografts = assay: A549 xenograft tumour model in nude mice; type: in vivo, female BALB/c nude mice; settings: 2 mg/kg i.p. once every two days, eight times
In short: (§1)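 Female BALB/c nude mice, 5 weeks old, acclimated 1 week, then given 5.0 × 10^6 A549 cells in 0.1 mL serum-free medium subcutaneously into the left axilla. Body weight and caliper tumour size (0.5 × length × width2) were taken every two days; tumours were excised and weighed at the end.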

[2] = tested on: Bax and Bcl-2 in A549 cells; assay: Western blot of apoptosis-related proteins; type: cell-based, human
In short: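 Immunoblot of A549 lysates: heat-denatured in non-reducing sample buffer, Bradford-quantified, 20 µg protein on 10% SDS-PAGE, transferred to PVDF. Blots were probed for Bax and Bcl-2 with GAPDH as internal control, detected by ECL and quantified by densitometry. Data given as mean ± SD.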

A549 cells [3] = assay: Mitochondrial membrane potential analysis; type: cell-based, human; settings: A549, JC-1, 2.0 µM, 12 h; control 4.33%
A549 cells [4] = assay: Transwell invasion assay; type: cell-based, human; settings: A549, 24 h; better than PPT and etoposide at 1.0 µM
[5] = tested on: PI3K/Akt pathway in A549 cells; assay: Western blot of PI3K/Akt signalling pathway proteins; type: cell-based, human; settings: 24 h
In short: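 A549 cells were treated 24 h with test compound (0.1, 0.5, 1.0 or 2.0 µM), LY294002 (1.0 µM) or a reference agent (1.0 µM). Lysates were heat-denatured in non-reducing sample buffer and quantified by Bradford assay. 20 µg protein ran on 10% SDS-PAGE, transferred to PVDF and probed for PI3K, pPI3K, Akt and pAkt with GAPDH as loading control. Detection was by ECL with densitometry.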

Hela = assay: Antiproliferation assay; type: cell-based; settings: Homo sapiens, 24 h, read-out: IC50 = mean ± SD, Hela
In short: (§2)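 Cell lines were grown at 37 °C under 5% CO2 in their own media: A549 in DMEM/F12, H446 in RPMI 1640, and HeLa, MCF-7, L02 and BEAS-2B in high-glucose DMEM with L-glutamine, with 10% FBS and penicillin/streptomycin. Cells were seeded in 96-well plates and exposed to test compounds or reference agents at 37 °C for 24 h. CCK-8 was added for 2 h and absorbance read at 450 nm.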

BEAS-2B = assay: Antiproliferation assay; type: cell-based; settings: Homo sapiens, 24 h, read-out: IC50 = mean ± SD, BEAS-2B
In short: as §2

[6] = tested on: interphase microtubules of A549 cells (tubulin); assay: Confocal microscopy / western blot of tubulin depolymerization; type: cell-based, human; settings: A549, 24 h; E5 0.5 and 1.0 µM, colchicine 1.0 µM, etoposide 1.0 µM
A549 cells [7] = assay: Cell-cycle analysis; type: cell-based, human; settings: A549, 1.0 µM, 24 h, Figure 4C
In short: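 A549 cells (5.0 × 10^4/well) adhered overnight, then received 0.1% DMSO, test compound (0.1, 0.5 or 1.0 µM) or reference agent (1.0 µM) for 24 h; a time course used 0.5 µM for 12, 24 and 36 h. Cells were fixed in 70% ethanol at 4 °C for 24 h and stained with RNase A plus propidium iodide at 4 °C for 0.5 h in the dark. Flow cytometry gated G0/G1, S and G2/M by DNA content.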

A549 = assay: Antiproliferation assay; type: cell-based; settings: Homo sapiens, A549, 24 h, read-out: IC50 = mean ± SD, A549
In short: as §2

L02 = assay: Antiproliferation assay; type: cell-based; settings: Homo sapiens, L02, 24 h, read-out: IC50 = mean ± SD, L02
In short: as §2

[8] = Body weight of xenograft mice; type: in vivo, female BALB/c nude mice; settings: E5 i.p., A549 xenograft mice, 15 days
In short: as §1

A549 cells [9] = assay: Wound healing migration assay; type: cell-based, human; settings: A549, 24 h; E5 0.5, 1.0 and 2.0 µM, etoposide 1.0 µM
In short: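 Scratch assay: A549 cells were grown to 85% confluence in 6-well plates, scratched with a pipette tip and washed with PBS. They were then incubated at 37 °C for 24 h with 0.1% DMSO, test compound (0.5, 1.0 or 2.0 µM) or reference agents (1.0 µM). Wounds were imaged at 0 and 24 h, and inhibition of migration was expressed relative to control.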

A549 cells [10] = assay: Colony formation assay; type: cell-based, human; settings: A549, versus control and PPT-treated cells
MCF-7 = assay: Antiproliferation assay; type: cell-based; settings: Homo sapiens, MCF7, 24 h, read-out: IC50 = mean ± SD, MCF-7
In short: as §2

H446 = assay: Antiproliferation assay; type: cell-based; settings: Homo sapiens, NCI-H446, 24 h, read-out: IC50 = mean ± SD, H446
In short: as §2

[11] = tested on: non-small cell lung cancer (NSCLC) cell lines; settings: at 2 mM; ref Chang and Szabo [2002]; cited from earlier work

Compound	IC50 (Hela) [µM]	IC50 (BEAS-2B) [µM]	IC50 (A549) [µM]	IC50 (L02) [µM]	IC50 (MCF-7) [µM]	IC50 (H446) [µM]	also measured
COc1ccc(S(=O)(=O)Nc2cccnc2Nc2ccc(O)cc2)cc1 [ABT-751]							IC50 (neuroblastoma cell lines): ~1.5 µM; IC50 [1]: ~3.4 µM
COc1cc([C@@H]2c3cc4c(cc3[C@H](OC(=O)CCCc3ccc(NS(=O)(=O)c5cccc(Br)c5)cc3)[C@H]3COC(=O)[C@H]23)OCO4)cc(OC)c1OC [Compound E5, (5R,5aR,8aR,9R)-8-oxo-9-(3,4,5-trimethoxyphenyl)-5,5a,6,8,8a,9-hexahydrofuro [3′,4′:6,7]naphtho[2,3-d][1,3]dioxol-5-yl4-(4-((3-bromophenyl)sulfonamido)phenyl)butanoate]	51.3 ± 1.42	> 100	0.35 ± 0.13	> 100	2.91 ± 0.55	2.42 ± 0.3	tumour growth, E5 and etoposide at the same dose (A549 xenografts): specific inhibitory effect; Bax expression [2]: increased; expression of the antiapoptotic protein Bcl-2 [2]: significantly decreased; cells with low ΔΨm (ratio of cells with low membrane potential) (A549 cells [3]): 24.7%; cell invasion (A549 cells [4]): effectively inhibited cell invasion; expression of pPI3K and pAkt ([5]; A549, E5 0.1, 1.0 and 2.0 µM): down-regulated dose-dependent; tubulin depolymerization [6]: significant tubulin depolymerization; cells in G2/M phase (A549 cells [7]): 32.73%; cells in S phase (A549 cells [7]): 34.09%; body weight of the mice [8]: no significant changes; cell scratch healing (migration) (A549 cells [9]): significantly slowed dose dependent; clone formation rate and clone size (A549 cells [10]): lower clone formation rate and a smaller clone size
COc1cc([C@@H]2c3cc4c(cc3[C@H](OC(=O)CCCc3ccc(NS(=O)(=O)c5cc([N+](=O)[O-])ccc5C)cc3)[C@H]3COC(=O)[C@H]23)OCO4)cc(OC)c1OC [Compound E15, (5R,5aR,8aR,9R)-8-oxo-9-(3,4,5-trimethoxyphenyl)-5,5a,6,8,8a,9-hexahydrofuro [3′,4′:6,7]naphtho[2,3-d][1,3]dioxol-5-yl4-(4-((2-methyl-5-nitrophenyl)sulfonamido)phenyl)butanoate]	16.9 ± 1.01	97.3 ± 1.41	7.34 ± 1.32	> 100	59.25 ± 0.42	36.6 ± 1.59	
COc1cc([C@@H]2c3cc4c(cc3[C@@H](O[C@@H]3O[C@@H]5CO[C@@H](C)O[C@H]5[C@H](O)[C@H]3O)[C@H]3COC(=O)[C@H]23)OCO4)cc(OC)c1O [Etoposide, etoposide, reference compound]	24.7 ± 0.79	67.6 ± 2.25	9.32 ± 0.55	13.5 ± 1.15	10.9 ± 0.39	2.21 ± 0.42	tumour growth, E5 and etoposide at the same dose (A549 xenografts): specific inhibitory effect; tubulin depolymerization [6]: did not show such an effect; cell scratch healing (migration) (A549 cells [9]): strong inhibitory effect
O=c1cc(N2CCOCC2)oc2c(-c3ccccc3)cccc12 [LY294002, reference compound]							pPI3K/PI3K and pAkt/Akt ratio ([5]; A549, 1.0 µM): notable reduction
COc1cc([C@@H]2c3cc4c(cc3[C@H](O)[C@H]3COC(=O)[C@H]23)OCO4)cc(OC)c1OC [PPT, Podophyllotoxin, reference compound]	15.3 ± 0.58	8.91 ± 0.72	14.7 ± 1.14	9.42 ± 0.74	11.7 ± 0.45	3.69 ± 0.38	
O=C([O-])CCCc1ccccc1.[Na+] [sodium 4-phenylbutyrate]							growth of NSCLC cell lines [11]: impeding the growth
